Laboratory results from ChEMBL document CHEMBL3864132, “Free fatty acid receptor 1 (GPR40) agonists containing spirocyclic periphery inspired by LY2881835” (Bioorg Med Chem, 2016).
pEC50: −log10 of the molar value. Values belong to the compound of their own block, whether it stands above or below them.

Experiments:
[1] = target: T1, Free fatty acid receptor 1 (Homo sapiens, UniProt O14842); test: Agonist activity at human FFA1 receptor expressed in CHO cells assessed as induction of Ca2+ flux by fluo-8 dye based FLIPR assay; type: functional, cell-based
Summary of the method: (§1)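 CHO cells stably expressing human GPR40 seeded 24 h before assay, loaded 1 h with Fluo-8 calcium dye, read on FLIPR. Agonist response taken as maximum fluorescence change over baseline; concentration-response curves fitted for EC50. Efficacy expressed relative to GW9508 at 5 μM.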

[2] = target: T1, Free fatty acid receptor 1; test: Agonist activity at human FFA1 receptor expressed in CHO cells assessed as induction of Ca2+ flux by fluo-8 dye based FLIPR assay relative to GW9508; type: functional, cell-based; summary of the method: as §1
[3] = Kinetic aqueous solubility of the compound in PBS buffer […] at pH 7.4 after 2 hrs by UV-Visible spectrophotometric analysis; type: physicochemical; conditions: read-out: Kinetic_solubility
Summary of the method: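 Equilibrated 2 h at 25°C with shaking, then filtered. Filtrates read by UV-Vis scan against 0–400 μM calibration curves in methanol/PBS.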

[4] = Half life in BALB/c mouse liver microsomes at 2 uM by HPLC-MS analysis; type: ADME
Summary of the method: (§2)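 Pooled liver microsomes from male BALB/c mice at 0.42 mg protein/ml in 100 mM potassium phosphate pH 7.4 with MgCl2, NADPH and a G6P/G6PDH regenerating system. Compound 2 μM (1.6% solvent), 37°C, five time points over 40 min, duplicates. Quenched in acetonitrile, analysed by HPLC-MS/MS. kel from ln(AUC) versus time; T1/2 = 0.693/kel; CLint scaled to incubation volume per mg microsomes.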

[5] = target: T2, Free fatty acid receptor 3 (Homo sapiens, UniProt O14843); test: Agonist activity at human FFA3 receptor expressed in CHO cells assessed as induction of Ca2+ flux by fluo-8 dye based FLIPR assay; type: functional, cell-based
T2 sequence (O14843 whole entry): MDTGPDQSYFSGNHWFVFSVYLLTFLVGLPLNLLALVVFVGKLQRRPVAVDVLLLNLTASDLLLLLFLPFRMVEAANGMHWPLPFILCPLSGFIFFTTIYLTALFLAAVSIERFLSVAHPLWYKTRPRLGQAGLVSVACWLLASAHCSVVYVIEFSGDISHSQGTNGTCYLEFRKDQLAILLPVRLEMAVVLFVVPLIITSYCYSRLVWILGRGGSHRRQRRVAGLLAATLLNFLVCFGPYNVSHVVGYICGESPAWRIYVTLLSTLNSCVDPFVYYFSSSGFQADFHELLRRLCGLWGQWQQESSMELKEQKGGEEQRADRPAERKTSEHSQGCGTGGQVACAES
Summary of the method: (§3)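 CHO lines stably expressing the respective receptor (GPR43, GPR41 or GPR120) used for specificity screening. Cells loaded 1 h with Fluo-8 calcium dye and read by FLIPR; maximum fluorescence change over baseline taken as agonist response.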

[6] = Protein binding in human plasma at 1 uM after 5 hrs by HPLC-MS/MS analysis; type: ADME, cell-free; conditions: read-out: PPB (converted)
Summary of the method: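 Equilibrium dialysis (12–14 kDa MWCO) of plasma spiked at 1 μM (1% solvent) against PBS pH 7.4, 5 h at 37°C with shaking, quadruplicates. Chambers matrix-matched, precipitated with acetonitrile and analysed by HPLC-MS/MS. Bound % = (1 − buffer/plasma peak area) × 100; recovery checked against undialyzed spiked plasma.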

[7] = Apparent permeability from apical to basolateral side in human Caco2 cells at 10 uM by HPLC-MS analysis; type: ADME, cell-based; conditions: Caco-2
Summary of the method: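 Apical-to-basolateral transport across Caco-2 monolayers, integrity checked by TEER in every well. Compound at 10 μM, acceptor concentrations by HPLC-MS. Papp = (VA/(area × time)) × ([drug]acc/[drug]initial,donor), insert area 0.31 cm², in 10^-6 cm/s. Mean of n = 2.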

[8] = target: T3, Free fatty acid receptor 2 (Homo sapiens, UniProt O15552); test: Agonist activity at human FFA2 receptor expressed in CHO cells assessed as induction of Ca2+ flux by fluo-8 dye based FLIPR assay; type: functional, cell-based; summary of the method: as §3
T3 sequence (O15552 whole entry): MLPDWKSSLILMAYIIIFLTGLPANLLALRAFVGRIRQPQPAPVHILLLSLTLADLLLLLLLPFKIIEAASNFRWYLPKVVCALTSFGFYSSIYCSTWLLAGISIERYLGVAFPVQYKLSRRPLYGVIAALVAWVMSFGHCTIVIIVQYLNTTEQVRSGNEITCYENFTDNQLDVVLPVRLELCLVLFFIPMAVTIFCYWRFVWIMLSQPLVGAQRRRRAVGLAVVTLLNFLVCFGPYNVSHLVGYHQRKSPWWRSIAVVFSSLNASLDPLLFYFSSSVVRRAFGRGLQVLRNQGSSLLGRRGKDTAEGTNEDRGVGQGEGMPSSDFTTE

[9] = Intrinsic clearance in BALB/c mouse liver microsomes at 2 uM up to 40 mins by HPLC-MS analysis; type: ADME; summary of the method: as §2
[10] = target: T4, Free fatty acid receptor 4 (Homo sapiens, UniProt Q5NUL3); test: Agonist activity at human FFA4 receptor expressed in CHO cells assessed as induction of Ca2+ flux by fluo-8 dye based FLIPR assay; type: functional, cell-based; summary of the method: as §3
T4 sequence (Q5NUL3 whole entry): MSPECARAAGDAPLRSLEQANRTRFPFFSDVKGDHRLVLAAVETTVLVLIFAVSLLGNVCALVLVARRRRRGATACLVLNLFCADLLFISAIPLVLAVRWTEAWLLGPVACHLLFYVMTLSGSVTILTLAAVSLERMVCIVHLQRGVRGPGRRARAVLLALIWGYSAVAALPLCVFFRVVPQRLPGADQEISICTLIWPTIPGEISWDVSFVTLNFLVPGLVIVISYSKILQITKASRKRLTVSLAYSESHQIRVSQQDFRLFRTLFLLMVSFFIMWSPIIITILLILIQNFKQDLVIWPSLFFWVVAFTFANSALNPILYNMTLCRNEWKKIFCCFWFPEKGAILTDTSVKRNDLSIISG

[11] = Tmax in JAXC57BL/6J mouse at 10 mg/kg, po administered through plastic gavage as single dose by HPLC-MS analysis; type: ADME, organism-based; conditions: C57BL/6J, in vivo
Summary of the method: (§4)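 Male C57BL/6J mice dosed orally by gavage, 10 mg/kg single dose in 10% β-cyclodextrin (5 ml/kg). Plasma sampled at 30, 60, 120, 240 and 360 min (n=5 per time point), with 360 min excluded from calculations. HPLC-MS/MS quantitation; Cmax, Tmax and AUC from group data by linear trapezoidal rule.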

[12] = Tmax in JAXC57BL/6J mouse at 10 mg/kg, iv through bolus administration measured after 10 to 240 mins by HPLC-MS analysis; type: ADME, organism-based; conditions: C57BL/6J, in vivo
Summary of the method: (§5)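 Male C57BL/6J mice given 10 mg/kg as tail-vein bolus in 10% β-cyclodextrin (5 ml/kg). Plasma by cardiac puncture at 10, 30, 60, 120 and 240 min (n=5 per time point), stored at -70°C. Levels by HPLC-MS/MS; parameters from group data by linear trapezoidal rule.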

[13] = Cmax in JAXC57BL/6J mouse at 10 mg/kg, po administered through plastic gavage as single dose measured up to 240 mins by HPLC-MS analysis; type: ADME, organism-based; parameters: dose 10 mg/kg, route oral; conditions: C57BL/6J, in vivo; summary of the method: as §4
[14] = Cmax in JAXC57BL/6J mouse at 10 mg/kg, iv through bolus administration measured after 10 to 240 mins by HPLC-MS analysis; type: ADME, organism-based; parameters: dose 10 mg/kg, route intravenous; conditions: C57BL/6J, in vivo; summary of the method: as §5
[15] = Observed AUC infinity in JAXC57BL/6J mouse at 10 mg/kg, iv through bolus administration measured after 10 to 240 mins by HPLC-MS analysis; type: ADME, organism-based; parameters: dose 10 mg/kg, route intravenous, time infinity; conditions: C57BL/6J, in vivo; summary of the method: as §5
[16] = Observed AUC infinity in JAXC57BL/6J mouse at 10 mg/kg, po administered through plastic gavage as single dose measured up to 240 mins by HPLC-MS analysis; type: ADME, organism-based; parameters: dose 10 mg/kg, time infinity, route oral; conditions: C57BL/6J, in vivo; summary of the method: as §4
[17] = Oral bioavailability in JAXC57BL/6J mouse at 10 mg/kg administered through plastic gavage as single dose measured up to 240 mins by HPLC-MS analysis; type: ADME, organism-based; conditions: C57BL/6J, in vivo
Summary of the method: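 F = AUC0-∞ oral / AUC0-∞ i.v. × 100%, from male C57BL/6J mice given 10 mg/kg in 10% β-cyclodextrin by gavage or tail-vein bolus. n=5 per time point; plasma drug by HPLC-MS/MS.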

T1 sequence (O14842 whole entry): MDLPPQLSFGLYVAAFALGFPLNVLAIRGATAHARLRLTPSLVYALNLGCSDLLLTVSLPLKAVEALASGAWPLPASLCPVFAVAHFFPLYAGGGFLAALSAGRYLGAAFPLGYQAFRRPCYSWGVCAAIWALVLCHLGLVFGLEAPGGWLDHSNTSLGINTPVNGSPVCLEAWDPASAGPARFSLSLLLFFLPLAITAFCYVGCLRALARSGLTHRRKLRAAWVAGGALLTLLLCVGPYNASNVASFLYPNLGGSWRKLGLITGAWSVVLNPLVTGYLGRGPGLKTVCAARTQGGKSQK

pEC50 [1]: 5.70 | Emax [2]: 75%
Compound: O=C(O)CCc1ccc(OCc2ccc(CN3CCC4(CC3)CC(OCc3ccc(F)cc3)CCO4)cc2)cc1 (configuration not stated)

pEC50 [1]: < 4.70
Compound: CC1CCOC2(CCN(Cc3ccc(COc4ccc(CCC(=O)O)cc4)cc3)CC2)C1 (configuration not stated)

pEC50 [1]: 6.55 | solubility kinetic at 2 h [3]: 42 µM | half-life at 2 µM [4]: 11.8 min | pEC50 [5]: < 5.00 | fraction unbound at 5 h, 1 µM [6]: 0.007 | Papp A→B at 10 µM [7]: 15.8 ×10⁻⁶ cm/s | pEC50 [8]: < 5.00 | CLint at 40 min, 2 µM [9]: 141 µL/min/mg | pEC50 [10]: < 5.00 | Emax [2]: 100%
Compound: COc1ccc(CC2CCOC3(CCN(Cc4ccc(COc5ccc(CCC(=O)O)cc5)cc4)CC3)C2)cc1.Cl (configuration not stated)

pEC50 [1]: < 4.70
Compound: O=C(O)CCc1ccc(OCc2ccc(CN3CCC4(CC3)CC(Cc3cccc(F)c3)CCO4)cc2)cc1 (configuration not stated)

pEC50 [1]: 7.11 | solubility kinetic at 2 h [3]: 69 µM | half-life at 2 µM [4]: 9.6 min | pEC50 [5]: < 5.00 | fraction unbound at 5 h, 1 µM [6]: 0.002 | Papp A→B at 10 µM [7]: 10.4 ×10⁻⁶ cm/s | pEC50 [8]: < 5.00 | CLint at 40 min, 2 µM [9]: 173 µL/min/mg | pEC50 [10]: < 5.00 | Emax [2]: 74%
Compound: Cc1ccc(CC2CCOC3(CCN(Cc4ccc(COc5ccc(CCC(=O)O)cc5)cc4)CC3)C2)cc1.Cl (configuration not stated)

pEC50 [1]: 5.89 | Emax [2]: 98%
Compound: O=C(O)CCc1ccc(OCc2ccc(CN3CCC4(CC3)CC(OCc3cccc(F)c3)CCO4)cc2)cc1 (configuration not stated)

Further lines, the compound ahead of its results:

Compound: O=C(O)CCc1ccc(OCc2ccc(CN3CCC4(CC3)CC(Cc3nc(-c5cccnc5)no3)CCO4)cc2)cc1 (configuration not stated)
pEC50 [1]: < 4.70

Compound: CCOC1CCOC2(CCN(Cc3ccc(COc4ccc(CCC(=O)O)cc4)cc3)CC2)C1 (configuration not stated)
pEC50 [1]: < 4.70

Compound: COC1CCOC2(CCN(Cc3ccc(COc4ccc(CCC(=O)O)cc4)cc3)CC2)C1 (configuration not stated)
pEC50 [1]: < 4.70

Compound: COCCc1noc(CC2CCOC3(CCN(Cc4ccc(COc5ccc(CCC(=O)O)cc5)cc4)CC3)C2)n1 (configuration not stated)
pEC50 [1]: < 4.70

Compound: Cl.O=C(O)CCc1ccc(OCc2ccc(CN3CCC4(CC3)CC(Cc3ccc(F)cc3)CCO4)cc2)cc1 (configuration not stated)
pEC50 [1]: 6.39 | Tmax [11]: 30 min | solubility kinetic at 2 h [3]: 143 µM | Tmax [12]: 10 min | half-life at 2 µM [4]: 23.4 min | pEC50 [5]: < 5.00 | Cmax [13]: 226 ng/mL | fraction unbound at 5 h, 1 µM [6]: 0.017 | Cmax [14]: 2770 ng/mL | Papp A→B at 10 µM [7]: 8.7 ×10⁻⁶ cm/s | AUC(0-inf) [15]: 1790 ng·h/mL | AUC(0-inf) [16]: 184 ng·h/mL | pEC50 [8]: < 5.00 | CLint at 40 min, 2 µM [9]: 71.3 µL/min/mg | pEC50 [10]: < 5.00 | Emax [2]: 88% | bioavailability [17]: 10.3%
